Compound activity from PubChem.
H69AR inhibit – proliferation blockers of H69AR lung cancer cells, primary screen, cell-based, human, 86K library | AID 598, 2007 | H69AR lung tumor viability, ATP luminescence, 72 h; active compounds read low | viability, % at 10 µM | 85,000 tested, 6% active;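 active means viability at or below 40%; inactive means viability above 40%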;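 further: multidrug resistant small cell line overexpressing MRP-1 efflux transporter; 100% = mean luminescence of untreated control wells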
Fibroblast inh – antiproliferative effect on LL 47 fibroblasts – human, LL 47 cells, CellTiter-Glo luminescence, primary screen | AID 719, 2007 | viability, % at 10 µM | 85,000 tested, 1.1% active | LL 47 human lung fibroblast viability, ATP luminescence; active compounds read low;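 active means viability at or below 50% in the single dose screen; inactive means viability above 50%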;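 further: compound exposure lasted 72 h before the ATP readout; 100% = median luminescence of untreated cell-only wells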
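material = human LL 47 lung fibroblast cells | dosing = compounds added from tenfold dosing solution, 0.1% DMSO final | timing = overnight cell rest, 72 h compound treatment at 37 °C | measured by = CellTiter-Glo luminescence measuring cellular ATP | evaluation = % viability versus median cells-only luminescence | control set = cell-only wells, no compound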
HCT116 PTEN-null – growth suppression of PTEN-null HCT116, primary screen, cell-based, CellTiter-Glo; viability, % at 10 µM; 140,000 tested, 1.2% active; HCT116 PTEN-null viability, 60 h; active compounds read low;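 active means viability at or below a set limit, 4 SD under the median of all tested compounds, cut at about 3.7% in these data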;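 further: PTEN knockout HCT116 line with beta catenin targeted HCT116 as companion control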
HUVEC inhibit – inhibitors of HUVEC proliferation, primary screen, cell-based, 384-well | viability, % at 10 µM (by protocol) | CellTiter-Glo luminescence, 72 h; active compounds read low | AID 648, 2007 | 86,000 tested, 1.1% active;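 active means viability at or below 30%; inactive means viability above 30%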;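 further: 100% = median luminescence of DMSO-only cell control wells on each plate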
bCat KO growth – primary screen for growth suppressors in beta-catenin knockout HCT116 cells (colon tumor, human); HCT116 beta-catenin knockout viability, CellTiter-Glo, 60 h; active compounds read low; viability, % at 10 µM; 140,000 tested, 1.5% active; AID 818, 2007;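 active means viability at or under a set limit, the compound median less 4 SD, cut at about 6% in these data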;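 further: 0% = Hyamine 1622 control at 20 µM and 100% = untreated cell control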
Phagocytosis inh – inhibitors of macrophage phagocytosis, primary screen, imaging, J774A.1 cells, IgG beads | J774A.1 macrophage IgG-bead phagocytosis | inhibition, % at 5 µM | 110,000 tested, 0.07% active;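 active means inhibition above the mean of the plate negative controls plus 5 SD, cut at about 13% in these data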;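 further: phagocytic index as fraction of beads internalized from green versus red external bead signal; plate controls were DMSO negative control for no effect and cytochalasin-D positive control for full effect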
The depositor's hits bear a star; nt = no result shown. Only a selection was taken, and hits are over-represented in it overall.

SMILES	H69AR inhibit	Fibroblast inh	HCT116 PTEN-null	HUVEC inhibit	bCat KO growth	Phagocytosis inh
CCNc1nc(NC(C)C)nc(N(C#N)CCOc2ccc(Cl)cc2Cl)n1	22*	93	64	76	55	-4
CCCC(=O)NC(C)C(c1cccs1)N1CCN(C)CC1 (centres undefined)	97	100	101	90	95	0
Cc1nn(Cc2ccc(Cl)cc2Cl)c(C)c1NC(=O)c1ccc(COc2cc(Cl)ccc2Cl)o1	nt	nt	49	nt	47	nt
N#CCSc1nc2c(sc(=S)n2Cc2ccco2)c(=O)n1-c1ccc(F)cc1	40*	74	22	88	23	nt
Cn1c(=O)c2c3c(sc2n2c(SCc4ccccc4)nnc12)CCCC3	nt	nt	83	nt	86	-4
O=C(Cn1nc(Cl)nc1Cl)c1cc2ccccc2oc1=O	32*	99	87	90	93	-1
c1ccc(-c2ccc3c(c2)c2c4n3CCN=C4CCC2)cc1	24*	75	25	28*	20	-6
Cc1noc(NS(=O)(=O)c2ccc(NC(=O)C34CC5CC(C3)CC(n3cnc(Cl)n3)(C5)C4)cc2)c1C	nt	nt	92	nt	102	-1
CN(C)c1nc(-c2ccccc2)c2cnn(Cc3ccccc3)c2n1	19*	81	56	73	66	0
Nc1c(C(=O)NC2CC2)c2nc3ccccc3nc2n1-c1ccc2c(c1)OCO2	59	92	72	64	81	3
Cn1c(CCNC(=O)c2ccccc2)nc2cc(NC(=O)C3CCCCC3)ccc21	71	88	95	84	101	0
COc1ccc(N(CC(=O)Nc2nc3ccc(C)cc3s2)S(=O)(=O)c2c(C)nn(C)c2C)cc1	15*	86	32	73	26	0
COC(=O)C(C)(C)ONC(=O)Nc1ccccc1	nt	nt	91	nt	98	-2
Cc1cc(C)c2c(=O)n(CC(=O)NCCCN3CCN(c4ccccc4F)CC3)sc2n1	0.4*	28*	1.8*	69	1.7*	0
O=C(N=Nc1c(O)[nH]c2ccc(Cl)cc12)c1cc(-c2cccs2)nc2ccccc12	nt	nt	82	nt	76	-4
CCOC(=O)c1nnn(CC(=O)N2N=C(c3ccc(Cl)cc3)CC2c2ccc(OC)cc2)c1C(=O)OCC (centres undefined)	74	81	83	80	86	nt
COc1ccc(/C=C2\CCc3ccccc3C2=O)cc1Cn1nc(C)c(Br)c1C	69	96	nt	99	nt	nt
O=C(CCn1cnc2ccccc2c1=O)Nc1ccc(S(=O)(=O)N2CCCC2)cc1	49	100	112	102	104	-2
CCOC(=O)Cn1c(=O)c2c(nc(N3CCCCC3)n2Cc2ccccc2)n(C)c1=O	24*	96	79	102	79	-1
COc1ccccc1N1CCN(C2CCN(C(=O)COc3cccc(C)c3)CC2)CC1	nt	nt	95	nt	82	-5
CNC(=O)N(C1=NCC(C)(C)S1)c1ccc(F)c(Cl)c1	15*	81	36	52	40	0
Cc1c(Cl)cccc1NC(=S)N1CCC(C(N)=O)(N2CCCCC2)CC1	nt	nt	89	nt	80	-3
CCCOC(=O)C1=C(C)OC23OC(N)=C(C#N)C12C(=O)c1ccccc13 (centres undefined)	91	96	107	101	101	nt
CCOC(=O)c1c(NC(=O)CSc2nnc(-c3ccncc3)n2Cc2ccco2)sc(C)c1C	83	89	82	82	86	0
O=C(NNS(=O)(=O)c1ccc(Cl)cc1)c1cnn(-c2ccccc2)c1-n1cccc1	nt	nt	90	nt	88	nt
SMILES	H69AR inhibit	Fibroblast inh	HCT116 PTEN-null	HUVEC inhibit	bCat KO growth	Phagocytosis inh
Cc1ccc(N(CC(=O)NCc2ccc3c(c2)OCO3)S(=O)(=O)c2c(C)noc2C)cc1	78	108	71	96	83	0
COc1cc(C(=O)O/N=C2/C=C(C)C(=O)C=C2C)cc(OC)c1OC	nt	nt	6	nt	3.6*	-1
Cc1ccc(C)c(NC(=O)c2ccccc2O)c1	19*	97	81	81	82	0
CCOC(=O)c1c(NC(=O)c2ccco2)n(C2CCCCC2)c2nc3ccccc3nc12	36*	105	65	96	71	-2
Cc1cc(N=Cc2c(O)n(-c3ccc4c(c3)OCO4)c(=O)c3ccccc23)ccn1	21*	73	80	87	83	2
CCOC(=O)N1CCN(S(=O)(=O)c2ccc(C(=O)NNc3nc4ccc(Cl)cc4s3)cc2)CC1	nt	nt	3.6*	nt	4.4*	nt
